Assay results: ChEMBL document CHEMBL1137710, “Synthesis and in vitro antitumor activity of new quinoxaline derivatives” (2009)

Experiments:
Format in all cases: functional
[1] = Growth inhibition of human Hs 578T cells after 48 hrs by sulforhodamine B assay
In short: (§1)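 NCI 60-human-tumor-cell-line panel, with compounds tested over a 5-log dose range. Values are taken from dose-response curves as log10 molar concentrations: GI50 is 50% net growth inhibition, TGI is total growth inhibition, and LC50 is 50% net cell death.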

IGROV-1 = assay: Growth inhibition of human IGROV1 cells after 48 hrs by sulforhodamine B assay; conditions: IGROV-1, 48 h; in short: as §1
NCI-H460 [2] = assay: Growth inhibition of human NCI-H460 cells after 48 hrs by sulforhodamine B assay; conditions: NCI-H460, 48 h; in short: as §1
EKVX = assay: Growth inhibition of human EKVX cells after 48 hrs by sulforhodamine B assay; in short: as §1
MCF7 [3] = assay: Anticancer activity against human MCF7 cells assessed as cell growth at 100 uM after 48 hrs by sulforhodamine B assay; conditions: MCF7, 48 h, read-out: Activity
MCF7 [4] = assay: Growth inhibition of human MCF7 cells after 48 hrs by sulforhodamine B assay; conditions: MCF7, 48 h; in short: as §1
SK-MEL-5 = assay: Growth inhibition of human SK-MEL-5 cells after 48 hrs by sulforhodamine B assay; conditions: SK-MEL-5, 48 h; in short: as §1
SF-539 = assay: Growth inhibition of human SF539 cells after 48 hrs by sulforhodamine B assay; conditions: SF-539, 48 h; in short: as §1
SF-268 [5] = assay: Anticancer activity against human SF268 cells assessed as cell growth at 100 uM after 48 hrs by sulforhodamine B assay; conditions: SF-268, 48 h, read-out: Activity
A498 = assay: Growth inhibition of human A498 cells after 48 hrs by sulforhodamine B assay; conditions: A498, 48 h; in short: as §1
SR = assay: Growth inhibition of human SR cells after 48 hrs by sulforhodamine B assay
In short: (§2)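 Run in the NCI 60-human-tumour-cell-line panel, tested over a 5-log dose range. Dose–response curves gave three values per cell line, each as a log10 molar concentration: GI50 (50% inhibition of net cell growth), TGI (total inhibition of net growth) and LC50 (50% net cell death). The mean graph midpoint is the arithmetic mean over all lines, with insensitive lines entered at the highest concentration tested.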

PC-3 = assay: Growth inhibition of human PC3 cells after 48 hrs by sulforhodamine B assay; conditions: PC-3, 48 h; in short: as §1
KM12 = assay: Growth inhibition of human KM12 cells after 48 hrs by sulforhodamine B assay; conditions: KM12, 48 h; in short: as §1
RXF 393 = assay: Growth inhibition of human RXF393 cells after 48 hrs by sulforhodamine B assay; conditions: RXF 393, 48 h; in short: as §1
SK-MEL-2 = assay: Growth inhibition of human SK-MEL-2 cells after 48 hrs by sulforhodamine B assay; conditions: SK-MEL-2, 48 h; in short: as §1
SNB-75 = assay: Growth inhibition of human SNB75 cells after 48 hrs by sulforhodamine B assay; conditions: SNB-75, 48 h; in short: as §2
BT-549 = assay: Growth inhibition of human BT549 cells after 48 hrs by sulforhodamine B assay; conditions: BT-549, 48 h; in short: as §1
LOX IMVI = assay: Growth inhibition of human LOXIMVI cells after 48 hrs by sulforhodamine B assay; in short: as §1
HOP-92 = assay: Growth inhibition of human HOP92 cells after 48 hrs by sulforhodamine B assay; conditions: HOP-92, 48 h; in short: as §1
DU-145 = assay: Growth inhibition of human DU145 cells after 48 hrs by sulforhodamine B assay; conditions: DU-145, 48 h; in short: as §1
NCI-H226 = assay: Growth inhibition of human NCI-H226 cells after 48 hrs by sulforhodamine B assay; conditions: NCI-H226, 48 h; in short: as §1
ACHN = assay: Growth inhibition of human ACHN cells after 48 hrs by sulforhodamine B assay
HCT-15 = assay: Growth inhibition of human HCT15 cells after 48 hrs by sulforhodamine B assay; conditions: HCT-15, 48 h; in short: as §1
SK-MEL-28 = assay: Growth inhibition of human SK-MEL-28 cells after 48 hrs by sulforhodamine B assay; conditions: SK-MEL-28, 48 h; in short: as §1
UACC-62 = assay: Growth inhibition of human UACC62 cells after 48 hrs by sulforhodamine B assay; conditions: UACC-62, 48 h; in short: as §2
NCI-H460 [6] = assay: Anticancer activity against human NCI-H460 cells assessed as cell growth at 100 uM after 48 hrs by sulforhodamine B assay; conditions: NCI-H460, 48 h, read-out: Activity
SF-268 [7] = assay: Growth inhibition of human SF268 cells after 48 hrs by sulforhodamine B assay; conditions: SF-268, 48 h; in short: as §1
SN12C = assay: Growth inhibition of human SN12C cells after 48 hrs by sulforhodamine B assay; in short: as §2
MOLT-4 = assay: Growth inhibition of human MOLT4 cells after 48 hrs by sulforhodamine B assay; conditions: MOLT-4, 48 h; in short: as §1
[8] = read-out: pLC50 (the source's name) (converted)

SMILES: Nc1cc(N)c2nc(-c3ccccc3)c(Sc3ccc(F)cc3)nc2c1
- GI50 [1]: 26.9 µM
- CC50 [1, 8]: > 100 µM
- TGI ([1]; read-out: pTGI (converted)): 61.7 µM
- GI50 (IGROV-1): 25.1 µM
- CC50 (IGROV-1; [8]): > 100 µM
- TGI (IGROV-1; read-out: pTGI (converted)): > 100 µM
- GI50 (NCI-H460 [2]): 21.9 µM
- LC50 (50% net cell kill) (NCI-H460 [2]): > 100 µM
- TGI (NCI-H460 [2]; read-out: pTGI (converted)): 66.1 µM
- GI50 (EKVX): 20.4 µM
- LC50 (50% net cell kill) (EKVX): 83.2 µM
- TGI (EKVX; read-out: pTGI (converted)): 41.7 µM
- growth at 100 µM (MCF7 [3]): 7%
- GI50 (MCF7 [4]): 20 µM
- CC50 (MCF7 [4]; [8]): > 100 µM
- TGI (MCF7 [4]; read-out: pTGI (converted)): 63.1 µM
- GI50 (SK-MEL-5): 15.5 µM
- CC50 (SK-MEL-5; [8]): 70.8 µM
- TGI (SK-MEL-5; read-out: pTGI (converted)): 33.1 µM
- GI50 (SF-539): 21.4 µM
- LC50 (SF-539): 75.9 µM
- TGI (SF-539; read-out: pTGI (converted)): 39.8 µM
- growth at 100 µM (SF-268 [5]): 0%
- GI50 (A498): > 100 µM
- CC50 (A498; [8]): > 100 µM
- TGI (A498; read-out: pTGI (converted)): > 100 µM
- GI50 (SR): 35.5 µM
- LC50 (concentration giving 50% net cell death) (SR): > 100 µM
- TGI (SR; read-out: pTGI (converted)): > 100 µM
- GI50 (PC-3): > 100 µM
- CC50 (PC-3; [8]): > 100 µM
- TGI (PC-3; read-out: pTGI (converted)): > 100 µM
- GI50 (KM12): 20.9 µM
- LC50 (50% net cell kill) (KM12): > 100 µM
- TGI (KM12; read-out: pTGI (converted)): 49 µM
- GI50 (RXF 393): > 100 µM
- CC50 (RXF 393; [8]): > 100 µM
- TGI (RXF 393; read-out: pTGI (converted)): > 100 µM
- GI50 (SK-MEL-2): 38 µM
- CC50 (SK-MEL-2; [8]): > 100 µM
- TGI (SK-MEL-2; read-out: pTGI (converted)): > 100 µM
- GI50 (SNB-75): 20.9 µM
- LC50 (SNB-75): > 100 µM
- TGI (SNB-75; read-out: pTGI (converted)): 47.9 µM
- GI50 (BT-549): 21.9 µM
- CC50 (BT-549; [8]): 89.1 µM
- TGI (BT-549; read-out: pTGI (converted)): 43.7 µM
- GI50 (LOX IMVI): 22.9 µM
- LC50 (LOX IMVI): 74.1 µM
- TGI (LOX IMVI; read-out: pTGI (converted)): 40.7 µM
- GI50 (HOP-92): 22.9 µM
- LC50 (50% net cell death) (HOP-92): > 100 µM
- TGI (HOP-92; read-out: pTGI (converted)): 55 µM
- GI50 (DU-145): > 100 µM
- CC50 (DU-145; [8]): > 100 µM
- TGI (DU-145; read-out: pTGI (converted)): > 100 µM
- GI50 (NCI-H226): 19.1 µM
- LC50 (NCI-H226): > 100 µM
- TGI (NCI-H226; read-out: pTGI (converted)): 46.8 µM
- GI50 (ACHN): > 100 µM
- CC50 (ACHN; [8]): > 100 µM
- TGI (ACHN; read-out: pTGI (converted)): > 100 µM
- GI50 (HCT-15): 13.5 µM
- LC50 (HCT-15): 56.2 µM
- TGI (HCT-15; read-out: pTGI (converted)): 27.5 µM
- GI50 (SK-MEL-28): 23.4 µM
- CC50 (SK-MEL-28; [8]): > 100 µM
- TGI (SK-MEL-28; read-out: pTGI (converted)): 53.7 µM
- GI50 (UACC-62): 16.6 µM
- CC50 (UACC-62; [8]): 60.3 µM
- TGI (UACC-62; read-out: pTGI (converted)): 31.6 µM
- growth at 100 µM (NCI-H460 [6]): 0%
- GI50 (SF-268 [7]): 17.8 µM
- LC50 (SF-268 [7]): 85.1 µM
- TGI (SF-268 [7]; read-out: pTGI (converted)): 38.9 µM
- GI50 (SN12C): > 100 µM
- CC50 (SN12C; [8]): > 100 µM
- TGI (SN12C; read-out: pTGI (converted)): > 100 µM
- GI50 (MOLT-4): > 100 µM
- LC50 (MOLT-4): > 100 µM
- TGI (MOLT-4; read-out: pTGI (converted)): > 100 µM
